ABCB1 inh: human ABCB1 inhibition, ABCG2 as counter-screen; inhibition, % at 6.6 µM; actives 0.067% (n = 190,000); P08183; AID 1326; CCRF-Adr cells, JC-1 efflux, flow cytometry; in the data active = inhibition above about 40%;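 note: 0% = vehicle and 100% = reference inhibitor; higher value means more JC-1 retained so stronger ABCB1 efflux block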
ABCG2 block: inhibitors of human ABCG2 transporter, ABCB1 counter-screen. IgMXP3 cells, JC-1 efflux, flow cytometry. inhibition, % at 6.6 µM. actives 0.1% (n = 190,000). Q9UNQ0;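 active = inhibition above 80%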;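 note: 0% = DMSO and 100% = nicardipine control wells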
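Test system: IgMXP3 cells (ABCG2) mixed with DDAO far-red-labelled CCRF-Adr cells (ABCB1). Reagent: JC-1 transporter substrate. Compound dosing: single test compound dose, 6.6 µM final. Times: 10 min compound exposure, 25 °C. Detection: flow cytometry of retained JC-1 fluorescence. Read-out basis: efflux inhibition in percent versus controls. Controls: nicardipine and DMSO wells.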
MEKK2wt PB1 HTS: raises or lowers MEK5 binding to wildtype human MEKK2 PB1 domain; Q9Y2U5; bead flow cytometry, Alexa488-MEK5 binding to MEKK2 WT; actives lie on both sides; actives 1.1% (n = 290,000); binding response (% of control), % at 10 µM; in the data active = binding response below about 67% or above about 130%
MEKK3 PB1 HTS: raises or lowers MEK5 binding to the human MEKK3 PB1 domain; Q99759; binding response (% of control), % at 10 µM; bead-based flow cytometry, Alexa488-MEK5 binding to MEKK3; actives lie on both sides; 0 = blocked by unlabeled MEK5, 100 = vehicle; actives 1.4% (n = 290,000);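 active = binding response more than 3 SD above or below the average of its plate-row segment, actives on both sides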;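 note: Alexa488 bead fluorescence after subtracting the streptavidin-only scavenger bead signal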
Target sequence (Q99759 whole entry, looked up, the tested form may be a part): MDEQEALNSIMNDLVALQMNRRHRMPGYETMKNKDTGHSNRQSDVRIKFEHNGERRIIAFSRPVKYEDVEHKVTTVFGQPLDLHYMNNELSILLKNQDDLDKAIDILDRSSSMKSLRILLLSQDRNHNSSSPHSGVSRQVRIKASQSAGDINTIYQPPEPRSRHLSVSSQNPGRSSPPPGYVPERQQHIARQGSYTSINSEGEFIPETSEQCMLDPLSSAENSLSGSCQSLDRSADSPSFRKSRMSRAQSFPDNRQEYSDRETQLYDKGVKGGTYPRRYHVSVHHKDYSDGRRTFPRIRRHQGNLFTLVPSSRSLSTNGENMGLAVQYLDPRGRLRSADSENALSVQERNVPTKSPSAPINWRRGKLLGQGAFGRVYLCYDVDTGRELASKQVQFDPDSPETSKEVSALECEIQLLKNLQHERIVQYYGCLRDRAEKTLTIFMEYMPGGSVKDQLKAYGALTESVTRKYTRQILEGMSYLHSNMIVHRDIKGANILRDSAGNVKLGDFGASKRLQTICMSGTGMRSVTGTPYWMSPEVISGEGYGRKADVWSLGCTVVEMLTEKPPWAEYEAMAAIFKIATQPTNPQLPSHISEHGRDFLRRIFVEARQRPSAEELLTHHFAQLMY
MEKK2 mut-MEK5: signal of MEK5 binding to mutant human MEKK2 PB1 domain; bead flow cytometry, Alexa488-MEK5 binding to MEKK2 mutant; percent response, % at 10 µM; actives 0.35% (n = 290,000); AID 1530; in the data active = percent response above about 24%, passing the limit was not always enough
Efflux pump mplx: inhibitors of Candida antifungal efflux pumps expressed in yeast | inhibition, % at 10 µM | actives 0.44% (n = 330,000) | S. cerevisiae Candida pump triplex, Nile Red efflux;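 active = plate passing quality check with inhibition over a set limit, or well fluorescence over plate mean plus 4 SD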;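 note: Nile Red retained in pooled yeast measured as flow cytometry median fluorescence; 0% = buffer negative control and 100% = Enniatin B positive control; higher means more Nile Red kept so more efflux inhibition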
MEKK2wt confirm: raises or lowers MEK5 binding to wildtype human MEKK2, retest. binding response (% of control), % at 10 µM. shares compounds with MEKK3 PB1 HTS. actives 2.4% (n = 5,900). bead flow cytometry, Alexa488-MEK5 binding to MEKK2 WT; actives lie on both sides; in the data active = binding response below about 16% or above about 210%; inactive = in between
MEKK2mut confirm: signal of MEK5 binding to mutant human MEKK2, retest; AID 1893; actives 2% (n = 5,900); percent response, % at 10 µM; bead flow cytometry, Alexa488-MEK5 binding to MEKK2 mutant; shares compounds with MEKK3 PB1 HTS; in the data active = percent response mostly above about 71%, no sharp cut-off; inactive = mostly below about 38%;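 note: higher means compound restores mutant binding toward wildtype level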
MEKK3-MEK5 inh: MEKK3-MEK5 PB1 inhibition, single concentration confirmation; shares compounds with MEKK3 PB1 HTS; bead flow cytometry, Alexa488-MEK5 binding to MEKK3; hits give low values; binding response (% of control), % at 10 µM; actives 1.8% (n = 5,900);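 active = binding response below 72% of control, or above a set upper limit, though filed actives all read lower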;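 note: 100% = DMSO only wells and 0% = binding blocked by excess unlabeled MEK5; lower values mean stronger disruption of MEK5 binding to MEKK3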
Numbers without * were called inactive; . = not tested or not shown; ! = not confirmed by another sample; [ ] = another dose, or the depositor's remark. Shown are actives, neighbours in structure and some others; about 2.5% of the full set was active somewhere.

SMILES	ABCB1 inh	ABCG2 block	MEKK2wt PB1 HTS	MEKK3 PB1 HTS	MEKK2 mut-MEK5	Efflux pump mplx	MEKK2wt confirm	MEKK2mut confirm	MEKK3-MEK5 inh
CCOc1ccccc1N(CC(=O)NC1CCCC1)C(=O)CCCC(=O)Nc1ccccn1	0.3	7.0	2.0*[inhibitor]	2.0*[inhibitor]	-39.0	0.1	95.0	-3.0	98.0
O=C(CCS(=O)(=O)c1ccc(F)cc1)N1CCOCC1	.	.	100.0	100.0	0.0	-0.2	.	.	.
CCOC(=O)c1sc2nc(C)nc(SC(C)C(=O)NC3CC3)c2c1C (stereo not drawn)	.	.	.	.	.	0.8	.	.	.
CC(=O)c1cccc(N(C(=O)Cn2nnc3ccccc32)C(C(=O)NCc2ccccc2)c2ccccn2)c1 (stereo not drawn)	0.2	1.4	105.0	130.0*	2.0	0.7	94.0	4.0	97.0
Cc1ccc(-c2noc(CNS(=O)(=O)c3ccccc3)n2)cc1	.	.	100.0	99.0	0.0	-0.2	.	.	.
O=C(Nc1cccc(C(=O)N2CCCCC2)c1)c1ccccc1Br	.	.	107.0	102.0	8.0	-0.1	.	.	.
CCC(C(=O)NCCCN1CCOCC1)n1c2ccccc2c2nc(=O)cc(C)n21 (stereo not drawn)	.	.	97.0	96.0	-1.0	0.0	.	.	.
COc1cc(CCCN2C(=O)C(=O)NC[C@@H]2C(C)O)cc(OC)c1OC (stereo partly drawn)	.	.	2.0*[inhibitor]	2.0*[inhibitor]	4.0	-0.2	102.0	-4.0	97.0
Cc1ccc(OCC(O)CN2C(=O)NC(C)(C)C2=O)cc1 (stereo not drawn)	-0.4	-1.5	90.0	73.0*[inhibitor]	8.0	-0.1	100.0	-7.0	101.0
COc1ccc(C2NCCc3c2[nH]c2ccccc32)cc1CN1CCc2cc(OC)c(OC)cc2C1C (stereo not drawn)	.	.	172.0*	107.0	20.0	.	216.0*	81.0*	117.0
CCO[C@@H]1OC(C(=O)Nc2ccccc2)=C[C@H](c2ccccc2)[C@H]1CCCO	2.1	8.8	110.0	108.0	6.0	0.0	.	.	.
CCOP(=O)(c1ccccc1)C(O)c1ccc(Br)cc1 (stereo not drawn)	0.4	1.8	106.0	134.0*	0.0	-0.4	97.0	-8.0	91.0
CCOC(=O)c1cc(CC)sc1/N=C/C1=C(O)CC(C)(C)CC1=O	0.6	7.7	109.0	136.0*	1.0	0.3	103.0	-3.0	100.0
Cc1cccc(/C=C(\C(=O)O)c2ccc(S(=O)(=O)N3CCCC3)s2)c1	.	.	.	.	.	0.1	.	.	.
C#CCOCCOCCOCCNc1nc(N2CCN(C(=O)[C@H]([C@@H](C)CC)n3cc([C@@H](N)CO)nn3)CC2)nc(N2CCN(C(=O)[C@H]([C@@H](C)CC)n3cc([C@@H](N)Cc4ccc(O)cc4)nn3)CC2)n1	-0.1	-1.0	134.0*	103.0	22.0	-0.1	112.0	8.0	100.0
Cc1cnc(=O)[nH]c1SCc1cccc([N+](=O)[O-])c1	.	.	97.0	90.0	-5.0	0.1	.	.	.
CNCCCC12CCC(c3ccccc31)c1ccccc12	-0.5	0.0	137.0*!	111.0	7.0	-0.1	106.0	1.0	94.0
Cc1cc(-c2n[nH]c(=S)n2/N=C/c2sccc2C)n[nH]1	0.2	4.0	107.0	148.0*	0.0	-0.1	104.0	0.0	102.0
COc1ccc(CN(C(=O)c2cnccn2)C(C(=O)NC(C)(C)C)c2cc(OC)c(OC)c(OC)c2)cc1 (stereo not drawn)	0.0	2.0	100.0	94.0	-3.0	0.0	.	.	.
CCc1ccccc1NC(=O)CN(C)C(=O)Cn1ncc(Cl)c(Cl)c1=O	-0.1	-0.8	108.0	133.0*	1.0	-0.2	106.0	0.0	106.0
Clc1ccc(/C=N/Nc2ccccn2)cc1	0.0	0.7	111.0	128.0*	0.0	0.1	104.0	5.0	101.0
CCOC(=O)CCc1nc2ccccc2[nH]1	0.0	-0.3	109.0	108.0	6.0	-0.1	.	.	.
COc1ccc(S(=O)(=O)N(C)CC(=O)Nc2ccccc2SC)cc1Cl	0.6	19.0	89.0	82.0*[inhibitor]	-8.0	-0.2	102.0	3.0	107.0
Cn1nnnc1SCC(=O)Nc1ccccc1Cc1ccccc1	1.5	7.7	3.0*[inhibitor]	3.0*[inhibitor]	-24.0	0.0	100.0	-2.0	102.0
O=C(O)c1ccc(Cn2cc(/C=C\[N+](=O)[O-])c3ccccc32)o1	.	.	104.0	107.0	10.0	-0.1	.	.	.
SMILES	ABCB1 inh	ABCG2 block	MEKK2wt PB1 HTS	MEKK3 PB1 HTS	MEKK2 mut-MEK5	Efflux pump mplx	MEKK2wt confirm	MEKK2mut confirm	MEKK3-MEK5 inh
O=C(CSc1nnc(NC(=O)c2ccccc2F)s1)NCc1ccco1	.	.	104.0	100.0	0.0	0.5	.	.	.
Cc1ccc(C2=NN(S(C)(=O)=O)C(c3cccs3)C2)cc1 (stereo not drawn)	0.1	0.5	95.0	98.0	4.0	0.2	.	.	.
CCOC(=O)CSC1=N/C(=C\c2cc(OC)c(OC)c(OC)c2)C(=O)N1C	1.4	26.4	106.0	153.0*	1.0	0.0	97.0	-8.0	101.0
CCCCN(C(=O)NC(=O)C1=C(N2CCOCC2)/C(=C/c2ccccc2)CC1)S(C)(=O)=O	-0.3	-1.6	.	.	.	0.0	.	.	.
CC1CCCCN1C(=O)COc1ccccc1F (stereo not drawn)	0.7	1.5	113.0	135.0*	0.0	0.8	104.0	0.0	103.0
CC(C)C[C@H](N)c1cn([C@@H](Cc2cc3ccccc3[nH]2)C(=O)N2CCNCC2)nn1	0.0	-0.1	147.0*	106.0	32.0	0.0	136.0	53.0	106.0
Cc1cc(-c2nn(-c3ccccc3F)cc2CN2CCC(C(N)=O)CC2)c(C)s1	1.1	2.5	114.0	99.0	7.0	0.0	.	.	.
COc1ccc(CN2C[C@]3(CO)O[C@@H](CO)C[C@@H]3S2(=O)=O)cc1	.	.	.	.	.	-0.2	.	.	.
COc1ccc(NS(=O)(=O)c2ccc(NC(=S)NC(=O)c3cccnc3)cc2)nn1	0.1	1.1	95.0	97.0	-3.0	-0.1	.	.	.
Cc1oc2c(C)c(O)ccc2c(=O)c1-c1cnn(-c2ccccc2)c1	0.2	9.2	81.0	69.0*[inhibitor]	-12.0	0.1	97.0	-4.0	99.0
Cc1ccc(/C(O)=C2\C(=O)C(=O)N(CC(C)O)C2c2ccccn2)cc1 (stereo not drawn)	0.0	-0.4	96.0	98.0	-8.0	-0.1	.	.	.
COc1ccc2[nH]c3c(=O)n(N)c(C)nc3c2c1	0.1	1.3	107.0	136.0*	1.0	-0.4	104.0	2.0	105.0
C/C=C(/C)C(=O)O[C@H]1[C@@H](O)c2c(ccc3ccc(=O)oc23)OC1(C)C	0.3	2.8	101.0	123.0*	11.0	0.0	103.0	8.0	100.0
CN(C(=O)c1cncc(Br)c1)C1C2CC3CC(C2)CC1C3 (stereo not drawn)	.	.	94.0	93.0	-14.0	0.2	.	.	.
COc1ccc(Br)cc1CN1CCN(Cc2c[nH]c3ccccc23)CC1	.	.	117.0	94.0	27.0*	0.0	138.0	19.0	107.0
